Reference: ChEMBL document CHEMBL2311361, “Diminutive effect on T and B-cell proliferation of non-cytotoxic α-santonin derived 1,2,3-triazoles: a report” (Eur J Med Chem, 2013)
≈ marks a conversion by molar mass, not a printed value.

Key:
[1] = Immunosuppressive activity in Balb/c mouse T cells assessed as inhibition of concanavalin A-induced cell proliferation at 10^-6 M after 48 hrs by MTT assay; format: functional; settings: Mus musculus, Balb/c, T-cell, 48 h
Method in brief: (§1)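 Spleens taken aseptically from Balb/c mice (18–22 g). Single-cell suspension made in incomplete RPMI, RBCs lysed with Tris-ammonium chloride, cells washed, resuspended in complete RPMI and checked for viability by trypan blue. Cells seeded at 1 × 10⁶ cells/mL. Compounds in DMSO tested at 1×10⁻⁴, 1×10⁻⁵ and 1×10⁻⁶ M, 48 h, 37 °C, 5% CO₂.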

[2] = Cytotoxicity against in Balb/c mouse T cells at 10^-5 M after 48 hrs by MTT assay; format: cell-based; settings: t-cell, 10 µM; method in brief: as §1
[3] = Immunostimulant activity in Balb/c mouse T cells assessed as inhibition of concanavalin A-induced cell proliferation at 10^-5 M after 48 hrs by MTT assay; format: functional; method in brief: as §1
[4] = Cytotoxicity against in Balb/c mouse B cells at 10^-4 M after 48 hrs by MTT assay; format: cell-based; settings: 100 µM; method in brief: as §1
[5] = Immunostimulant activity in Balb/c mouse B cells assessed as inhibition of LPS-induced cell proliferation at 10^-5 M after 48 hrs by MTT assay; format: functional; method in brief: as §1
[6] = Immunostimulant activity in Balb/c mouse B cells assessed as inhibition of LPS-induced cell proliferation at 10^-6 M after 48 hrs by MTT assay; format: functional; method in brief: as §1
[7] = Cytotoxicity against in Balb/c mouse T cells at 10^-6 M after 48 hrs by MTT assay; format: cell-based; settings: t-cell, 1 µM; method in brief: as §1
[8] = Cytotoxicity against in Balb/c mouse B cells at 10^-6 M after 48 hrs by MTT assay; format: cell-based; settings: 1 µM; method in brief: as §1
[9] = Immunostimulant activity in Balb/c mouse T cells assessed as inhibition of concanavalin A-induced cell proliferation at 10^-4 M after 48 hrs by MTT assay; format: functional; settings: Mus musculus, Balb/c, T-cell, 48 h; method in brief: as §1
[10] = Cytotoxicity against in Balb/c mouse B cells at 10^-5 M after 48 hrs by MTT assay; format: cell-based; settings: 10 µM; method in brief: as §1
[11] = Cytotoxicity against in Balb/c mouse T cells at 10^-4 M after 48 hrs by MTT assay; format: cell-based; settings: t-cell, 100 µM; method in brief: as §1
[12] = Immunosuppressive activity in Balb/c mouse B cells assessed as inhibition of LPS-induced cell proliferation at 10^-4 M after 48 hrs by MTT assay; format: functional; method in brief: as §1
[13] = Immunosuppressive activity in Balb/c mouse B cells assessed as inhibition of LPS-induced cell proliferation at 10^-5 M after 48 hrs by MTT assay; format: functional; method in brief: as §1
[14] = Immunostimulant activity in Balb/c mouse T cells assessed as inhibition of concanavalin A-induced cell proliferation at 10^-6 M after 48 hrs by MTT assay; format: functional; method in brief: as §1
[15] = Immunosuppressive activity in Balb/c mouse T cells assessed as inhibition of concanavalin A-induced cell proliferation at 10^-5 M after 48 hrs by MTT assay; format: functional; method in brief: as §1
[16] = Immunosuppressive activity in Balb/c mouse T cells assessed as inhibition of concanavalin A-induced cell proliferation at 10^-4 M after 48 hrs by MTT assay; format: functional; method in brief: as §1
[17] = Immunostimulant activity in Balb/c mouse B cells assessed as inhibition of LPS-induced cell proliferation at 10^-4 M after 48 hrs by MTT assay; format: functional; method in brief: as §1
[18] = Immunosuppressive activity in Balb/c mouse B cells assessed as inhibition of LPS-induced cell proliferation at 10^-6 M after 48 hrs by MTT assay; format: functional; method in brief: as §1
B = assay: Immunosuppressive activity in Balb/c mouse B cells assessed as inhibition of LPS-induced cell proliferation after 48 hrs by MTT assay; format: functional, cell-based; method in brief: as §1
Plasmodium falciparum = assay: Antimalarial activity against chloroquine-resistant Plasmodium falciparum Smith; format: functional; settings: read-out: ED50 (the source's name)

Row | SMILES | inhibition at 1 µM [1] [%] | Activity [2] | inhibition at 10 µM [3] [%] | Activity [4] | inhibition at 10 µM [5] [%] | inhibition at 1 µM [6] [%] | Activity [7] | Activity [8] | inhibition at 100 µM [9] [%] | Activity [10] | Activity [11] | inhibition at 100 µM [12] [%] | inhibition at 10 µM [13] [%] | inhibition at 1 µM [14] [%] | inhibition at 10 µM [15] [%] | inhibition at 100 µM [16] [%] | inhibition at 100 µM [17] [%] | inhibition at 1 µM [18] [%] | inhibition (B) | EC50 (Plasmodium falciparum) [mg/L]
1 | Cc1cc(OCc2cnnn2-c2ccc(Br)cc2)c(C)c2c1CC[C@H]1[C@H](C)C(=O)O[C@@H]21 | 1.21 | Non-toxic | 2.43 | Non-toxic | 36.8 | 26.5 | Non-toxic | Non-toxic | 48.8 | Non-toxic | Non-toxic | 15.4 | – | – | – | – | – | – | – | –
2 | Cc1cc(OCc2cnnn2-c2ccc3ccccc3c2)c(C)c2c1CC[C@H]1[C@H](C)C(=O)O[C@@H]21 | – | Non-toxic | 2.43 | Toxic | – | 7.69 | Non-toxic | Non-toxic | 13.4 | Non-toxic | Toxic | 1.7 | 23.1 | 12.2 | – | – | – | – | – | –
3 | Cc1cc(OCc2cnnn2-c2ccc(Br)c3ccccc23)c(C)c2c1CC[C@H]1[C@H](C)C(=O)O[C@@H]21 | – | Toxic | – | Toxic | – | 27.1 | Non-toxic | Non-toxic | – | Toxic | Toxic | – | 17.1 | 30 | 48.6 | 10 | 12.8 | – | – | –
4 | Cc1cc(OCc2cnnn2/C=C/c2ccccc2)c(C)c2c1CC[C@H]1[C@H](C)C(=O)O[C@@H]21 | 95.1 | Non-toxic | – | Non-toxic | 48.7 | – | Non-toxic | Non-toxic | – | Non-toxic | Non-toxic | 36.8 | – | – | 95.1 | 95.1 | – | 7.69 | – | –
5 | Cc1cc(OCc2cnnn2-c2ccc(F)cc2)c(C)c2c1CC[C@H]1[C@H](C)C(=O)O[C@@H]21 | – | Non-toxic | 44.3 | Non-toxic | 10 | 11.4 | Non-toxic | Non-toxic | 70 | Non-toxic | Non-toxic | 2.85 | – | 12.8 | – | – | – | – | – | –
6 | COc1ccc(-n2nncc2COc2cc(C)c3c(c2C)[C@@H]2OC(=O)[C@@H](C)[C@@H]2CC3)cc1OC | – | Non-toxic | 15.8 | Toxic | – | 15.4 | Non-toxic | Non-toxic | 90.2 | Non-toxic | Toxic | – | 0.85 | 75.6 | – | – | 12.8 | – | – | –
7 | Cc1cc(OCc2cnnn2-c2ccccc2)c(C)c2c1CC[C@H]1[C@H](C)C(=O)O[C@@H]21 | 21.4 | Toxic | – | Toxic | 8.57 | 30 | Non-toxic | Non-toxic | 97.1 | Toxic | Toxic | – | – | – | – | – | 1.42 | – | – | –
8 | CC(=O)Oc1cc(C)c2c(c1C)[C@@H]1OC(=O)[C@@H](C)[C@@H]1CC2 | – | Non-toxic | 26.8 | Non-toxic | – | – | Non-toxic | Non-toxic | 47.6 | Non-toxic | Non-toxic | -36.8 | 25.6 | 18.3 | – | – | – | 23.9 | Dose-dependent effect | –
9 | CC1=CC2C[C@]3(C)CC[C@H]4[C@H](C)C(=O)O[C@@H]4C13OO2 (some centres undefined) | – | – | – | – | – | – | – | – | – | – | – | – | – | – | – | – | – | – | – | 0.729 (≈ 2.76 µM)
10 | Cc1cc(OCc2cnnn2-c2ccc(-c3ccccc3)cc2)c(C)c2c1CC[C@H]1[C@H](C)C(=O)O[C@@H]21 | – | Non-toxic | 63.4 | Toxic | – | 17.9 | Non-toxic | Non-toxic | 2.43 | Non-toxic | Toxic | – | 3.41 | 35.4 | – | – | 15.4 | – | – | –
11 | Cc1cc(OCc2cnnn2-c2cc(F)c(F)cc2Br)c(C)c2c1CC[C@H]1[C@H](C)C(=O)O[C@@H]21 | – | Toxic | – | Toxic | – | – | Toxic | Toxic | – | Toxic | Toxic | 7.14 | 21.4 | 21.4 | 20 | 15.7 | – | 20 | – | –
12 | COc1c(Br)cc(C)cc1-n1nncc1COc1cc(C)c2c(c1C)[C@@H]1OC(=O)[C@@H](C)[C@@H]1CC2 | – | Non-toxic | 7.14 | Non-toxic | 28.6 | 27.1 | Non-toxic | Non-toxic | 5.71 | Non-toxic | Non-toxic | – | – | 5.71 | – | – | 15.7 | – | – | –
13 | Cc1cc(OCc2cnnn2-c2cccc([N+](=O)[O-])c2)c(C)c2c1CC[C@H]1[C@H](C)C(=O)O[C@@H]21 | 93.9 | Toxic | – | Toxic | 0.85 | – | Non-toxic | Non-toxic | – | Toxic | Toxic | – | – | – | 93.9 | 95.1 | 36.8 | 24.8 | – | –
14 | CCCOc1ccc(-n2nncc2COc2cc(C)c3c(c2C)[C@@H]2OC(=O)[C@@H](C)[C@@H]2CC3)cc1Cl | 7.14 | Non-toxic | – | Non-toxic | 12.8 | 41.4 | Non-toxic | Non-toxic | 7.14 | Non-toxic | Non-toxic | – | – | – | 27.1 | – | 21.4 | – | – | –
15 | COc1ccc(F)c(-n2nncc2COc2cc(C)c3c(c2C)[C@@H]2OC(=O)[C@@H](C)[C@@H]2CC3)c1Br | 14.3 | Toxic | – | Toxic | 1.42 | – | Toxic | Toxic | – | Toxic | Toxic | 24.3 | – | – | 37.1 | 45.7 | – | 1.42 | – | –
